These results are taken from ChEMBL document CHEMBL3822422, “Discovery of the First α-Amino-3-hydroxy-5-methyl-4-isoxazolepropionic Acid (AMPA) Receptor Antagonist Dependent upon Transmembrane AMPA Receptor Regulatory Protein (TARP) γ-8” (J Med Chem, 2016).

Data set [1] addresses T1, Glutamate receptor 1 (Homo sapiens, UniProt P42261). In words: Antagonist activity at human iGluA1 receptor flop isoform expressed in CHO-S cells coexpressing TARP gamma-3 assessed as inhibition of glutamate-induced increase in intracellular calcium levels after 2 mins followed by cyclothiazide/glutamate addition by fluorescence imaging plate reader method. The class given is cell-based. In outline:
(§1)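 Human GluA1 flop transiently co-expressed with the TARP subtype in CHO-S cells. Frozen cells were thawed, plated at 50,000 cells/well and cultured overnight at 37 °C. Buffer was HBSS with 20 mM HEPES pH 7.4, 2.5 mM probenecid and 4 mM CaCl2. Compound was added, then cyclothiazide (20 μM final) plus glutamate (45 μM final). FLIPR Ca2+ read, normalised to full antagonist block and buffer baseline. Four-parameter IC50; mean ± SEM, n ≥ 2.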

In data set [2] the target is T1, Glutamate receptor 1. The data set is described as follows: Antagonist activity at human iGluA1 receptor flop isoform expressed in CHO-S cells coexpressing TARP gamma-4 assessed as inhibition of glutamate-induced increase in intracellular calcium levels after 2 mins followed by cyclothiazide/glutamate addition by fluorescence imaging plate reader method. The class given is cell-based. In outline:
as §1

In data set [3] the target is T1, Glutamate receptor 1. In words: Antagonist activity at human iGluA1 receptor flop isoform expressed in CHO-S cells coexpressing TARP gamma-8 and human EAAT3 assessed as inhibition of glutamate-induced increase in intracellular calcium levels after 2 mins followed by cyclothiazide/glutamate addition by fluo-4 AM dye based fluorescence imaging plate reader method. The class given is cell-based. In outline:
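Transiently transfected CHO-S cells (human GluA1Q flop with TARP γ-8 and human EAAT3, DNA ratio 2:3), frozen, thawed, plated overnight at 37 °C; Fluo-4 AM loading 2 h at 22 °C. Compound added, then 2 min later glutamate (5 μM final); cyclothiazide (20 μM) plus glutamate (45 μM) 2 min after. FLIPR Ca2+ read; inhibition relative to 167 μM nonselective antagonist and buffer baseline; four-parameter logistic IC50; mean ± SEM, n ≥ 2.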

Data set [4] deals with Rattus norvegicus. The data set is described as follows: Anticonvulsant activity in po dosed Sprague-Dawley rat assessed as inhibition of pentylenetetrazole-induced clonic convulsions administered 30 mins prior to PTZ dosing measured over 30 mins. The class given is functional.
Data set [5] deals with T1, Glutamate receptor 1. In words: Antagonist activity at human iGluA1 receptor flop isoform expressed in CHO-S cells coexpressing TARP gamma-2 assessed as inhibition of glutamate-induced increase in intracellular calcium levels after 2 mins followed by cyclothiazide/glutamate addition by fluo-4 AM dye based fluorescence imaging plate reader method. Type of data set: cell-based.

For data set [6], the system named is Rattus norvegicus. The data set is described as follows: Protective index, ratio of TD50 for motor impairment to ED50 for inhibition of pentylenetetrazole-induced clonic convulsions in po dosed Sprague-Dawley rat. In outline:
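PI = inverted screen TD50 divided by PTZ ED50. For the ED50, rats were dosed orally 30 min before PTZ (35 mg/kg, sc), with n = 10 per group. Read-out was % block of clonic convulsions; ED50 given with 95% confidence limits.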

Data set [7] has as its system Rattus norvegicus. In words: Toxicity in Sprague-Dawley rat assessed as motor impairment at 30 mg/kg, po by inverted screen test. The class given is organism-based. The conditions noted are these: in vivo. In outline:
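Oral dosing in rats, then inverted screen motor-function score. Plasma exposure measured. Mean ± SEM of ≥4 rats/group, compared with vehicle control.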

Data set [8] deals with T1, Glutamate receptor 1. In words: Antagonist activity at human iGluA1 receptor flip isoform expressed in CHO-S cells assessed as inhibition of glutamate-induced increase in intracellular calcium levels after 2 mins followed by cyclothiazide/glutamate addition by fluo-4 NW dye based fluorescence imaging plate reader method. The class given is cell-based.
A short description of data set [9]: Clearance in rat. The class given is ADME, organism-based. As to conditions: in vivo.
For data set [10], the target named is T2, Cytochrome P450 1A2 (Homo sapiens, UniProt P05177).
T2 sequence (P05177 whole entry): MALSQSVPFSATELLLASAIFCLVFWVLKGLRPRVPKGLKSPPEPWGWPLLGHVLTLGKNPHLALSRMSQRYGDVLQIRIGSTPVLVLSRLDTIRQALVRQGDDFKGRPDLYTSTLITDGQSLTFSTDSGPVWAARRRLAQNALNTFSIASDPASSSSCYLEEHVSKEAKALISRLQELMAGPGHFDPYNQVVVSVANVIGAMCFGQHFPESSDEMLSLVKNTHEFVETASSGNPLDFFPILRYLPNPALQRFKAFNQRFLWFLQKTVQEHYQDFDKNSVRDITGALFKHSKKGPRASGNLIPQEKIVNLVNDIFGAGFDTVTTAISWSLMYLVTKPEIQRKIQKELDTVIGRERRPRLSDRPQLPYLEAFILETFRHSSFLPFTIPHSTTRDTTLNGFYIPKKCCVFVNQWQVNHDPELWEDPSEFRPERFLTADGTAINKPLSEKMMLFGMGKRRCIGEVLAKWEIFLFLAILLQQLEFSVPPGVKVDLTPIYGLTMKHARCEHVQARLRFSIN
The data set is described as follows: Induction of CYP1A2 in human hepatocytes at 0.2 to 20 uM compared to omeprazole. The class given is ADME, cell-based, Hepatocyte. In outline: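 Human hepatocytes treated over a concentration range; CYP1A2 fold induction expressed as percent of omeprazole; >30% taken as induction, <15% as none.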

The target in data set [11] is T2, Cytochrome P450 1A2. In words: Inhibition of human CYP1A2. The class given is ADME.
Data set [12] has as its system UGT. The data set is described as follows: Drug metabolism assessed as UGT-mediated compound glucuronidation in human liver microsomes. The class given is ADME. As to conditions: read-out: Drug metabolism. In outline: (§2)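 Microsomes incubated with appropriate cofactors for UGT; percent metabolism, n = 1.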
Data set [13] concerns Hepatocyte. The data set is described as follows: Drug metabolism in human hepatocytes assessed as sulfation by LC/MS/MS analysis. The class given is ADME, cell-based.
Data set [14] deals with UGT. In words: Drug metabolism assessed as UGT-mediated compound glucuronidation in rat liver microsomes. The class given is ADME. As to conditions: read-out: Drug metabolism. In outline: as §2
Data set [15] has as its system Hepatocyte. The data set is described as follows: Drug metabolism in rat hepatocytes assessed as glucuronidation by LC/MS/MS analysis. The class given is ADME, cell-based.
Data set [16] is described as follows: Cmax in rat plasma at 30 mg/kg, po measured on day 1. Type of data set: ADME, organism-based. More on the design: dose 30 mg/kg, route oral.
Data set [17] can be described thus: Cmax in rat plasma at 30 mg/kg, po measured on day 4. Type of data set: ADME, organism-based. Details: dose 30 mg/kg, route oral. In outline:
(§3)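 Rats dosed orally at 30 mg/kg for 4 days; plasma Cmax and AUC determined.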

Data set [18] in a line: AUC in rat plasma at 30 mg/kg, po measured on day 1. The class given is ADME, organism-based.
Data set [19] in a line: AUC in rat plasma at 30 mg/kg, po measured on day 4. The class given is ADME, organism-based. In outline:
as §3

In data set [20] the test system is Hepatocyte. In words: Drug metabolism in human hepatocytes assessed as glucuronidation. The class given is ADME, cell-based.
Data set [21] has as its system Hepatocyte. In words: Drug metabolism in human hepatocytes assessed as oxidative metabolite formation. Type of data set: ADME, cell-based.
The test system of data set [22] is Hepatocyte. In words: Drug metabolism in rat hepatocytes assessed as oxidative metabolite formation. Type of data set: ADME, cell-based.
Data set [23] has as its system Hepatocyte. In words: Drug metabolism in rat hepatocytes assessed as glucuronidation. The class given is ADME, cell-based.

T1 sequence (P42261 whole entry, canonical isoform): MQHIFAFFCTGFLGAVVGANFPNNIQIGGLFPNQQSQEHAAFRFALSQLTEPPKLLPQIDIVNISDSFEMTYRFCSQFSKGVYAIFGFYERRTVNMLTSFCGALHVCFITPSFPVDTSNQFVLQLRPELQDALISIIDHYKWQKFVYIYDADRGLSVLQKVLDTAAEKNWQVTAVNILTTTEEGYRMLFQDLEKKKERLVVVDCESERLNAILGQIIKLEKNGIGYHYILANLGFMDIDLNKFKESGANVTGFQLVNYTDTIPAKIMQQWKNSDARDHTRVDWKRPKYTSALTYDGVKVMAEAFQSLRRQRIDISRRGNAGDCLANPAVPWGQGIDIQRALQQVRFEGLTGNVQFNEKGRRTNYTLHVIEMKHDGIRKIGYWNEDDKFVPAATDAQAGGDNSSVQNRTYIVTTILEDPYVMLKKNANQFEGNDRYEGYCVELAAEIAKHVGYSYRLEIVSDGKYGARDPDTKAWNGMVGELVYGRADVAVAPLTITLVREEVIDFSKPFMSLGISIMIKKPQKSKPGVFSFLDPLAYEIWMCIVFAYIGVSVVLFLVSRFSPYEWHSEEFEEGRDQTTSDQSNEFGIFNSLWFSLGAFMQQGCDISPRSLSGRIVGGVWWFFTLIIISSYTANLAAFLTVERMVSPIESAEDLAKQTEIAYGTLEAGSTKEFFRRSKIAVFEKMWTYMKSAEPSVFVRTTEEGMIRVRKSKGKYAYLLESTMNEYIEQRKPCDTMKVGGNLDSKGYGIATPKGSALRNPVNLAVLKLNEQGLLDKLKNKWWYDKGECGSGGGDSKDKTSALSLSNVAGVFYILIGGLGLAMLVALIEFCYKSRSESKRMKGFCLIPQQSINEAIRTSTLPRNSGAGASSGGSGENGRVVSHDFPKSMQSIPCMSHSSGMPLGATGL

For the compound `N#Cc1ccccc1-c1cc(-c2ccccn2)cn(-c2ccccc2)c1=O` [PERAMPANEL], the IC50 was 0.243 µM in data set [1]; 0.623 µM in [2]; 1.18 µM in data set [3]; 0.485 µM in [5]; 6.51 µM in [8]. In addition, in data set [4], the ED50 came out at 10.6 mg/kg. Besides, the “Ratio TD50/ED50” value in data set [6] was found to be 0.4. In [7], the Activity result was “Toxic”.

Turning to `C[C@H](c1ccc2[nH]c(=O)sc2c1)c1ccn(-c2ccc(OCCO)cn2)n1`, the IC50 in [3] was found to be 1.79 µM; in data set [5] it was 9.26 µM; in data set [8], 9.26 µM.

For the compound `C[C@@H](c1ccc2[nH]c(=O)sc2c1)c1ccn(-c2ccc(CCC(C)(C)O)cn2)n1`, the clearance in data set [9] turned out to be 6 mL/min/kg. Moreover, the IC50 in data set [3] was 0.16 µM; in data set [5], 9.26 µM; in [8] it was 9.26 µM.

For `CCOCCN(c1ccc2[nH]c(=O)sc2c1)c1nc(-c2ccccn2)cs1`, the IC50 in data set [3] was 0.022 µM.

`C[C@@H](c1ccc2[nH]c(=O)sc2c1)c1ccn(-c2ccc(CCO)cn2)n1` yielded a clearance in data set [9] of 16.3 mL/min/kg. Also, the half-inhibitory concentration (IC50) was 0.0616 µM in data set [3], 25.7 µM in [5] and 83.3 µM in data set [8].

Turning to `C[C@H](c1ccc2[nH]c(=O)sc2c1)c1ccn(-c2ccc(CCO)cn2)n1`, the IC50 was 2.82 µM in data set [3], 9.26 µM in [5] and 9.26 µM in data set [8].

Regarding `Cn1ccc(CN(c2ccc3[nH]ncc3c2)c2nc(-c3ccccn3)cs2)n1`, the IC50 was 0.0539 µM in data set [3], 83.3 µM in data set [5], greater than 10 µM in data set [11] and 83.3 µM in data set [8]. The compound also gave an Activity in [10] of less than 15%.

In [9], `C[C@@H](c1ccc2[nH]c(=O)sc2c1)c1ccn(-c2ccccn2)n1` registered a clearance of 99 mL/min/kg. The IC50 was 0.0509 µM in data set [3], 83.3 µM in data set [5], greater than 10 µM in [11] and 9.26 µM in [8]. In data set [10], this compound showed an Activity of less than 15%.

In turn, `CN(c1ccc2[nH]c(=O)sc2c1)c1nc(-c2ccccn2)cs1` came in with a clearance in data set [9] of 96.6 mL/min/kg. Besides, the IC50 is 0.07 µM in data set [3], greater than 83.3 µM in data set [5], 0.36 µM in data set [11] and greater than 83.3 µM in [8].

The compound `CN(c1ccc2[nH]ncc2c1)c1ccn(-c2ccccn2)n1` had a clearance in data set [9] of 61.3 mL/min/kg. In addition, the IC50 is 0.353 µM in data set [3], greater than 83.3 µM in data set [5], 0.23 µM in data set [11] and greater than 83.3 µM in [8].

In the case of `C[C@H](c1ccc2[nH]c(=O)sc2c1)c1ccn(-c2ccccn2)n1`, in data set [9], the clearance was 144 mL/min/kg. The IC50 in data set [3] is 0.615 µM; in data set [5] it was 83.3 µM; in data set [11], 4.67 µM; in data set [8] it was 9.26 µM. This compound had an Activity in data set [10] of less than 15%.

For the compound `CN(c1ccc(O)cc1)c1nc(-c2ccccn2)cs1`, the IC50 is greater than 83.3 µM in [1]; greater than 83.3 µM in [2]; 2.97 µM in data set [3]; greater than 83.3 µM in [5]; greater than 83.3 µM in data set [8]. The metabolised in data set [12] amounted to 33%; in data set [14], 99%. The compound also showed a clearance in [9] of 234 mL/min/kg. The Drug metabolism result in [13] and in data set [15] was “metabolite_detected” each time.

Take `CN(c1ccc2[nH]ncc2c1)c1nc(-c2ccccn2)cs1`: the Cmax was found to be 3740 ng/mL in data set [16] and 1930 ng/mL in data set [17]. The same compound yielded a clearance in [9] of 71.5 mL/min/kg. For the same compound, the AUC in data set [18] is 52300 ng·h/mL; in [19], 3150 ng·h/mL. For the same compound, the IC50 in data set [3] was 0.147 µM; in data set [5], greater than 83.3 µM; in data set [11], 0.222 µM; in [8], greater than 83.3 µM.

As for `C[C@@H](c1ccc2[nH]c(=O)sc2c1)c1ccn(-c2ccc(F)cn2)n1`, in data set [9], the clearance stood at 42.2 mL/min/kg. In addition, the IC50 in [3] worked out at 0.0536 µM; in data set [5], 83.3 µM; in [8], 83.3 µM.

In the case of `CC(c1ccc2[nH]c(=O)sc2c1)c1ccn(-c2ccccn2)n1` (racemic), the Drug metabolism entry in [20], in data set [21], in data set [22] and in data set [23] was “metabolite_detected” in each case. In addition, the clearance in data set [9] is 115 mL/min/kg. The IC50 amounted to 0.122 µM in data set [3], 83.3 µM in data set [5], 8.68 µM in [11] and 83.3 µM in data set [8]. The compound further registered an Activity in data set [10] of less than 15%.
